Reference: ChEMBL document CHEMBL4732060, “Cytotoxic triterpenoid-safirinium conjugates target the endoplasmic reticulum” (Eur J Med Chem, 2021)
Active and inactive are the calls of the source. No cut-off for these calls is given here.

How the values were obtained:
MCF7 [1] = experiment: Cytotoxicity against human MCF7 cells assessed as reduction in cell viability measured after 72 hrs by SRB assay; assay type: functional, cell-based; conditions: MCF7, 72 h
A2780 [2] = experiment: Cytotoxicity against human A2780 cells assessed as reduction in cell viability measured after 72 hrs by SRB assay; assay type: functional, cell-based; conditions: A2780, 72 h
FaDu [3] = experiment: Cytotoxicity against human FaDu cells assessed as reduction in cell viability measured after 72 hrs by SRB assay; assay type: functional, cell-based
A-375 [4] = experiment: Cytotoxicity against human A-375 cells assessed as reduction in cell viability measured after 72 hrs by SRB assay; assay type: functional, cell-based; conditions: A-375, 72 h
NIH3T3 [5] = experiment: Cytotoxicity against mouse NIH3T3 cells assessed as reduction in cell viability measured after 72 hrs by SRB assay; assay type: cell-based; conditions: NIH3T3, 72 h
In short: (§1)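 Sulforhodamine B assay on human tumour lines A375 (epithelial melanoma), HT29 (colorectal adenocarcinoma), MCF-7 (breast adenocarcinoma), A2780 (ovarian carcinoma) and FaDu (squamous cell carcinoma). Non-malignant NIH 3T3 (mouse fibroblasts) and HEK293 (human embryonic kidney) cells were also tested. EC50 values are given as mean ± standard mean error.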

HT-29 [6] = experiment: Cytotoxicity against human HT-29 cells assessed as reduction in cell viability measured after 72 hrs by SRB assay; assay type: functional, cell-based; conditions: HT-29, 72 h
HEK293 [7] = experiment: Cytotoxicity against human HEK293 cells assessed as reduction in cell viability measured after 72 hrs by SRB assay; assay type: ADME, cell-based; conditions: HEK293, 72 h
HT-29 [8] = experiment: Cytotoxicity against human HT-29 cells assessed as reduction in cell viability upto 30 uM measured after 72 hrs by SRB assay; assay type: functional, cell-based; conditions: dose microM <=30, time 72.0 hrs; in short: as §1
FaDu [9] = experiment: Cytotoxicity against human FaDu cells assessed as reduction in cell viability upto 30 uM measured after 72 hrs by SRB assay; assay type: functional, cell-based; conditions: dose microM <=30, time 72.0 hrs; in short: as §1
HEK293 [10] = experiment: Cytotoxicity against human HEK293 cells assessed as reduction in cell viability upto 30 uM measured after 72 hrs by SRB assay; assay type: cell-based; conditions: hek293, 72 h; in short: as §1
A-375 [11] = experiment: Cytotoxicity against human A-375 cells assessed as reduction in cell viability upto 30 uM measured after 72 hrs by SRB assay; assay type: functional, cell-based; conditions: dose microM <=30, time 72.0 hrs; in short: as §1
NIH3T3 [12] = experiment: Cytotoxicity against mouse NIH3T3 cells assessed as reduction in cell viability upto 30 uM measured after 72 hrs by SRB assay; assay type: cell-based; conditions: nih3t3, 72 h; in short: as §1
[13] = Drug uptake in human A-375 cells measured after 24 hrs by fluorescence imaging analysis; assay type: ADME, cell-based; conditions: a-375, 24 h
In short: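 Fluorescence imaging of cells after a prolonged 24 h incubation with compound, to judge entry into the cells.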

MCF7 [14] = experiment: Cytotoxicity against human MCF7 cells assessed as reduction in cell viability upto 30 uM measured after 72 hrs by SRB assay; assay type: functional, cell-based; conditions: dose microM <=30, time 72.0 hrs; in short: as §1
A2780 [15] = experiment: Cytotoxicity against human A2780 cells assessed as reduction in cell viability upto 30 uM measured after 72 hrs by SRB assay; assay type: functional, cell-based; conditions: dose microM <=30, time 72.0 hrs; in short: as §1

| Structure (SMILES) | EC50 (MCF7 [1]) [µM] | EC50 (A2780 [2]) [µM] | EC50 (FaDu [3]) [µM] | EC50 (A-375 [4]) [µM] | EC50 (NIH3T3 [5]) [µM] | EC50 (HT-29 [6]) [µM] | EC50 (HEK293 [7]) [µM] | Activity (HT-29 [8]) | Activity (FaDu [9]) | Activity (HEK293 [10]) | Activity (A-375 [11]) | Activity (NIH3T3 [12]) | Drug uptake [13] | Activity (MCF7 [14]) | Activity (A2780 [15]) |
| --- | --- | --- | --- | --- | --- | --- | --- | --- | --- | --- | --- | --- | --- | --- | --- |
| CC[N+]1(CC)CN2C(=N1)C(C(=O)N1CCN(C(=O)[C@]34CC[C@@H](C)[C@H](C)[C@H]3C3=CC[C@@H]5[C@@]6(C)CC[C@H](OC(C)=O)C(C)(C)[C@@H]6CC[C@@]5(C)[C@]3(C)CC4)CC1)=Cc1ccccc12 | 10.2 | 9 | 18.3 | 21.4 | > 30 | > 30 | – | – | – | – | – | – | – | – | – |
| COc1cccc2c1C(=O)c1c(O)c3c(c(O)c1C2=O)C[C@@](O)(C(=O)CO)C[C@@H]3O[C@H]1C[C@H](N)[C@H](O)[C@H](C)O1 [DOXORUBICIN] | 1.1 | 0.01 | – | – | 0.4 | 0.9 | – | – | – | – | – | – | – | – | – |
| C=C(C)[C@@H]1CC[C@]2(C(=O)N3CCN(C(=O)C4=Cc5ccccc5N5C[N+](CC)(CC)N=C45)CC3)CC[C@]3(C)C(=CC[C@@H]4[C@@]5(C)CC[C@H](OC(C)=O)C(C)(C)[C@@H]5CC[C@]43C)[C@H]12 | 18.1 | 14.1 | 28.2 | 20.8 | > 30 | 27 | 16.5 | – | – | – | – | – | – | – | – |
| C=C(C)[C@@H]1CC[C@]2(C(=O)N3CCN(C(=O)C4=C(C)C=C(C)N5C[N+](CC)(CC)N=C45)CC3)CC[C@]3(C)[C@H](CC[C@@H]4[C@@]5(C)CC[C@H](OC(C)=O)C(C)(C)[C@@H]5CC[C@]43C)[C@@H]12 | 26.3 | 21.6 | > 30 | 26.2 | 22.4 | > 30 | – | – | – | – | – | – | – | – | – |
| CC[N+]1(CC)CN2C(=N1)C(C(=O)NCCNC(=O)[C@]13CC[C@@H](C)[C@H](C)[C@H]1C1=CC[C@@H]4[C@@]5(C)CC[C@H](OC(C)=O)C(C)(C)[C@@H]5CC[C@@]4(C)[C@]1(C)CC3)=Cc1ccccc12 | 11.7 | 11.2 | 10.2 | 13.8 | 3.6 | 22.1 | – | – | – | – | – | – | – | – | – |
| CC1=CC(C)=C(C(=O)[O-])C2=N[N+]3(CCN(C)CC3)CN12 | > 30 | > 30 | > 30 | > 30 | > 30 | > 30 | – | inactive | inactive | Non-Toxic | inactive | Non-Toxic | Not Active | inactive | inactive |
| CCCCCCCCCCCC[N+]1(CCCCCCCCCCCC)CN2C(C)=CC(C)=C(C(=O)[O-])C2=N1 | > 30 | > 30 | > 30 | > 30 | > 30 | > 30 | – | inactive | inactive | Non-Toxic | inactive | Non-Toxic | Not Active | inactive | inactive |
| CC[N+]1(CC)CN2C(=N1)C(C(=O)[O-])=Cc1ccccc12 | – | – | – | – | – | – | – | – | – | – | – | – | Not Active | – | – |
| CC[N+]1(CC)CN2C(C)=CC(C)=C(C(=O)[O-])C2=N1 | > 30 | > 30 | > 30 | > 30 | > 30 | > 30 | – | inactive | inactive | Non-Toxic | inactive | Non-Toxic | Not Active | inactive | inactive |
| C=C(C)[C@@H]1CC[C@]2(C(=O)N3CCN(C(=O)C4=C(C)C=C(C)N5C[N+](CCCCCCCCCCCC)(CCCCCCCCCCCC)N=C45)CC3)CC[C@]3(C)[C@H](CC[C@@H]4[C@@]5(C)CC[C@H](OC(C)=O)C(C)(C)[C@@H]5CC[C@]43C)[C@@H]12 | 15.7 | 11 | 10.7 | 16.8 | > 30 | 24.9 | 13.3 | – | – | – | – | – | – | – | – |
| CCN(CC)c1ccc2c(-c3ccccc3C(=O)O)c3ccc(=[N+](CC)CC)cc-3oc2c1 [RHODAMINE] | > 30 | > 30 | > 30 | > 30 | > 30 | > 30 | > 30 | – | – | – | – | – | – | – | – |
| CC1=CC(C)=C(C(=O)[O-])C2=N[N+]3(CCCC3)CN12 | > 30 | > 30 | > 30 | > 30 | > 30 | > 30 | – | inactive | inactive | Non-Toxic | inactive | Non-Toxic | Not Active | inactive | inactive |
| CC[N+]1(CC)CN2C(=N1)C(C(=O)NCCNC(=O)[C@]13CC[C@@H](C(C)=O)[C@@H]1C1=CC[C@@H]4[C@@]5(C)CC[C@H](OC(C)=O)C(C)(C)[C@@H]5CC[C@@]4(C)[C@]1(C)CC3)=Cc1ccccc12 | 15.7 | 20.8 | 16.1 | 16.6 | 21.3 | > 30 | – | – | – | – | – | – | – | – | – |
| CC[N+]1(CC)CN2C(=N1)C(C(=O)N1CCN(C(=O)[C@]34CCC(C)(C)C[C@H]3C3=CC[C@@H]5[C@@]6(C)CC[C@H](OC(C)=O)C(C)(C)[C@@H]6CC[C@@]5(C)[C@]3(C)CC4)CC1)=Cc1ccccc12 | 19.8 | 21.4 | 18.1 | 21.4 | 18.4 | 26.2 | – | – | – | – | – | – | – | – | – |
| CC1=CC(C)=C(C(=O)[O-])C2=N[N+](C)(C)CN12 | > 30 | > 30 | > 30 | > 30 | > 30 | > 30 | – | inactive | inactive | Non-Toxic | inactive | Non-Toxic | Not Active | inactive | inactive |
| CC1=CC(C)=C(C(=O)[O-])C2=N[N+]3(CCOCC3)CN12 | > 30 | > 30 | > 30 | > 30 | > 30 | > 30 | – | inactive | inactive | Non-Toxic | inactive | Non-Toxic | Not Active | inactive | inactive |
| CCCCCC[N+]1(CCCCCC)CN2C(C)=CC(C)=C(C(=O)[O-])C2=N1 | > 30 | > 30 | > 30 | > 30 | > 30 | > 30 | – | inactive | inactive | Non-Toxic | inactive | Non-Toxic | Not Active | inactive | inactive |
| CC[N+]1(CC)CN2C(=N1)C(C(=O)NCCNC(=O)[C@]13CCC(C)(C)C[C@H]1C1=CC[C@@H]4[C@@]5(C)CC[C@H](OC(C)=O)C(C)(C)[C@@H]5CC[C@@]4(C)[C@]1(C)CC3)=Cc1ccccc12 | 21.8 | 24.2 | 27.1 | 19 | 28.5 | 25 | – | – | – | – | – | – | – | – | – |
| CC1=CC(C)=C(C(=O)[O-])C2=N[N+]3(CCCCC3)CN12 | > 30 | > 30 | > 30 | > 30 | > 30 | > 30 | – | inactive | inactive | Non-Toxic | inactive | Non-Toxic | Not Active | inactive | inactive |
| CCCCCCCC[N+]1(CCCCCCCC)CN2C(C)=CC(C)=C(C(=O)[O-])C2=N1 | > 30 | > 30 | > 30 | > 30 | > 30 | > 30 | – | inactive | inactive | Non-Toxic | inactive | Non-Toxic | Not Active | inactive | inactive |
| CC[N+]1(CC)CN2C(=N1)C(C(=O)N1CCN(C(=O)[C@]34CC[C@@H](C(C)=O)[C@@H]3C3=CC[C@@H]5[C@@]6(C)CC[C@H](OC(C)=O)C(C)(C)[C@@H]6CC[C@@]5(C)[C@]3(C)CC4)CC1)=Cc1ccccc12 | 13.2 | 10.9 | 13.3 | 15 | 3 | 22.2 | – | – | – | – | – | – | – | – | – |
